Measurements as given in ChEMBL document CHEMBL1828510, “Synthesis of 3-heteroarylthioquinoline derivatives and their in vitro antituberculosis and cytotoxicity studies” (Eur J Med Chem, 2011).
Values after ≈ are worked out from the molar mass of the structure shown.

Each compound was assayed on Mycobacterium tuberculosis (assay: Antimycobacterial activity against multidrug-resistant Mycobacterium tuberculosis H37Rv after 28 days by agar dilution method). Conditions: 672 h.
Type: functional
Method in brief: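 Agar dilution on Middlebrook 7H11 agar with OADC, run in duplicate at pH 7.4. The clinical isolate was resistant to isoniazid, rifampicin, ethambutol and ciprofloxacin. Inoculum from fresh slants was set to 1 mg/mL wet weight in 0.05% Tween 80 saline, diluted 10^-2 to about 10⁷ cfu/mL, and spotted onto 10-fold serial drug dilutions. Incubated at 37 °C and read at 28 days. MIC is the lowest concentration giving complete (99%) growth inhibition.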

With `Cc1nnc(Sc2c(-c3ccccc3)nc3ccccc3c2-c2ccccc2)s1` as the compound, how does the MIC read?
Its MIC is 30.4 µM (≈ 12.5 µg/mL).

`Cc1ccc(-c2nc3ccccc3c(-c3ccccc3)c2Sc2nnc(C)s2)cc1` was tested. Which MIC did it give?
Its MIC is 29.4 µM (≈ 12.5 µg/mL).

`Cc1nnc(Sc2c(-c3ccc(Cl)cc3)nc3ccccc3c2-c2ccccc2)s1` was tested. Which MIC did it give?
The MIC was 3.5 µM (≈ 1.56 µg/mL).

For `Cc1nnc(Sc2c(-c3ccc(Br)cc3)nc3ccccc3c2-c2ccccc2)s1`, which MIC is on record?
The MIC was 3.2 µM (≈ 1.57 µg/mL).

`COc1ccc(-c2nc3ccccc3c(-c3ccccc3)c2Sc2nnc(C)s2)cc1` was tested. Which MIC did it give?
Its MIC is 28.3 µM (≈ 12.5 µg/mL).

`Cc1nnc(Sc2c(-c3ccc4ccccc4c3)nc3ccccc3c2-c2ccccc2)s1` was tested. Which MIC did it give?
Its MIC is 13.5 µM (≈ 6.23 µg/mL).

How did the MIC turn out when `Cc1nnc(Sc2c(-c3ccc(-c4ccccc4)cc3)nc3ccccc3c2-c2ccccc2)s1` was run?
Its MIC is 6.4 µM (≈ 3.12 µg/mL).

For `c1ccc(-c2nc3ccccc3c(-c3ccccc3)c2Sc2nc3ccccc3s2)cc1`, which MIC is on record?
Its MIC is 55.9 µM (≈ 25 µg/mL).

For `Cc1ccc(-c2nc3ccccc3c(-c3ccccc3)c2Sc2nc3ccccc3s2)cc1`, which MIC is on record?
The MIC was 54.3 µM (≈ 25 µg/mL).

With `Clc1ccc(-c2nc3ccccc3c(-c3ccccc3)c2Sc2nc3ccccc3s2)cc1` as the compound, how does the MIC read?
Its MIC is 12.9 µM (≈ 6.21 µg/mL).

`Brc1ccc(-c2nc3ccccc3c(-c3ccccc3)c2Sc2nc3ccccc3s2)cc1` was tested. Which MIC did it give?
The MIC was 5.9 µM (≈ 3.1 µg/mL).

Which MIC does the source give for `COc1ccc(-c2nc3ccccc3c(-c3ccccc3)c2Sc2nc3ccccc3s2)cc1` here?
Its MIC is over 52.4 µM.

`c1ccc(-c2c(Sc3nc4ccccc4s3)c(-c3ccc4ccccc4c3)nc3ccccc23)cc1` was tested. Which MIC did it give?
The MIC was 50.3 µM (≈ 25 µg/mL).

With `c1ccc(-c2ccc(-c3nc4ccccc4c(-c4ccccc4)c3Sc3nc4ccccc4s3)cc2)cc1` as the compound, how does the MIC read?
The MIC was 47.2 µM (≈ 24.7 µg/mL).

`c1ccc(-c2nc3ccccc3c(-c3ccccc3)c2Sc2nnnn2-c2ccccc2)cc1` was tested. Which MIC did it give?
Its MIC is 54.6 µM (≈ 25 µg/mL).

For `Cc1ccc(-c2nc3ccccc3c(-c3ccccc3)c2Sc2nnnn2-c2ccccc2)cc1`, which MIC is on record?
The MIC was 53 µM (≈ 25 µg/mL).

How did the MIC turn out when `Clc1ccc(-c2nc3ccccc3c(-c3ccccc3)c2Sc2nnnn2-c2ccccc2)cc1` was run?
The MIC was 50.8 µM (≈ 25 µg/mL).

With `Brc1ccc(-c2nc3ccccc3c(-c3ccccc3)c2Sc2nnnn2-c2ccccc2)cc1` as the compound, how does the MIC read?
Its MIC is 23.3 µM (≈ 12.5 µg/mL).

Which MIC does the source give for `COc1ccc(-c2nc3ccccc3c(-c3ccccc3)c2Sc2nnnn2-c2ccccc2)cc1` here?
Its MIC is 51.2 µM (≈ 25 µg/mL).

With `c1ccc(-c2c(Sc3nnnn3-c3ccccc3)c(-c3ccc4ccccc4c3)nc3ccccc23)cc1` as the compound, how does the MIC read?
The MIC was 49.2 µM (≈ 25 µg/mL).

`c1ccc(-c2ccc(-c3nc4ccccc4c(-c4ccccc4)c3Sc3nnnn3-c3ccccc3)cc2)cc1` was tested. Which MIC did it give?
Its MIC is 46.8 µM (≈ 25 µg/mL).

For `CC[C@@H](CO)NCCN[C@@H](CC)CO` [ETHAMBUTOL], which MIC is on record?
The MIC was 7.6 µM (≈ 1.55 µg/mL).

With `NNC(=O)c1ccncc1` [ISONIAZID] as the compound, how does the MIC read?
Its MIC is 0.4 µM (≈ 0.0549 µg/mL).

For `CO[C@H]1/C=C/O[C@@]2(C)Oc3c(C)c(O)c4c(O)c(c(/C=N/N5CCN(C)CC5)c(O)c4c3C2=O)NC(=O)/C(C)=C\C=C\[C@H](C)[C@H](O)[C@@H](C)[C@@H](O)[C@@H](C)[C@H](OC(C)=O)[C@@H]1C` [RIFAMPIN], which MIC is on record?
Its MIC is 0.1 µM (≈ 0.0823 µg/mL).
